According to ChEMBL document CHEMBL1145112, “Pyrazolo[4,3-e]-1,2,4-triazolo[1,5-c]pyrimidine derivatives as adenosine receptor antagonists. Influence of the N5 substituent on the affinity at the human A 3 and A 2B adenosine receptor subtypes: a molecular modeling investigation” (J Med Chem, 2003):

Key:
[1] = molecular target: Adenosine receptors; A1 & A2b (Homo sapiens) (UniProt P30542+P29275); experiment: Relative inhibitory activity against adenosine A1 and A2B receptors; assay type: protein assay
[2] = molecular target: Adenosine receptors; A2b & A3 (Homo sapiens) (UniProt P29275+P0DMS8); experiment: Relative inhibitory activity against adenosine A3 receptors and A2B receptors; assay type: protein assay
[3] = molecular target: T1, Adenosine receptor A2b (Homo sapiens, UniProt P29275); experiment: Inhibitory activity against NECA stimulated cAMP accumulation in CHO cells expressing human adenosine A2B receptor; assay type: functional, cell-based
T1 sequence (P29275 whole entry): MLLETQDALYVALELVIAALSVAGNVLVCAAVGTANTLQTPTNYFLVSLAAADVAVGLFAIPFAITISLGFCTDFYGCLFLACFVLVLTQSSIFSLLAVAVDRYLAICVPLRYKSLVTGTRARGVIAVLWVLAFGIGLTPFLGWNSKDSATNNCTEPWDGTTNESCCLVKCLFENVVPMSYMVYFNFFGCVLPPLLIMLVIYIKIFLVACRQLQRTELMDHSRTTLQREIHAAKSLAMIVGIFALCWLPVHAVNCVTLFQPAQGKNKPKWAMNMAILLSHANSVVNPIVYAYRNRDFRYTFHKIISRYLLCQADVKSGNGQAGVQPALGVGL
Outline: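 Transfected CHO cells (1 × 10^6/assay) in pH 7.4 saline/HEPES/glucose medium with 2 IU/mL adenosine deaminase and Ro 20-1724 (phosphodiesterase inhibitor), preincubated 10 min at 37 °C. Antagonism of 100 nM NECA-stimulated cAMP was measured. Reaction stopped with cold 6% TCA, then ether extraction. cAMP was quantified by competitive binding with [3H]-cAMP and beef adrenal binding protein (150 min, 4 °C), with charcoal separation and scintillation counting.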

[4] = molecular target: T2, Adenosine receptor A1 (Homo sapiens, UniProt P30542); experiment: Displacement of [3H]DPCPX from human Adenosine A1 receptor expressed in CHO cells; assay type: cell-based
T2 sequence (P30542 whole entry): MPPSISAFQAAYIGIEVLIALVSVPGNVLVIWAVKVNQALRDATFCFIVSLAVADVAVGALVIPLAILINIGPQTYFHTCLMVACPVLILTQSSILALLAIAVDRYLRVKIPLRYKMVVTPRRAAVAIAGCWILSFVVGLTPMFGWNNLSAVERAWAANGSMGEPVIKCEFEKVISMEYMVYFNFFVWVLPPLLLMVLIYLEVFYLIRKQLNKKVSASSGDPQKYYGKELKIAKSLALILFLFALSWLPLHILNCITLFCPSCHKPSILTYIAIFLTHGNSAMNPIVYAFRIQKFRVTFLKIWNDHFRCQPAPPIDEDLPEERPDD
Outline: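 Membranes from the transfected cells in 50 mM Tris-HCl, pH 7.4, incubated 120 min at 25 °C with 1 nM [3H]-DPCPX (50 μg protein/assay) and at least six to eight test concentrations. Nonspecific binding was set with 10 μM CHA. Bound and free ligand were separated by GF/B filtration, then scintillation counted. n = 3–6, mean ± SEM.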

[5] = molecular target: T1, Adenosine receptor A2b; experiment: Displacement of [3H]DPCPX from human adenosine A2B receptor expressed in HEK293 cells; assay type: cell-based
Outline: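 Competition run 60 min at 25 °C in 50 mM Tris-HCl, 10 mM MgCl2, 1 mM EDTA, 0.1 mM […], pH 7.4, with 2 IU/mL adenosine deaminase. Assays held 40 nM [3H]-DPCPX, membranes (20 μg protein/assay) and at least six to eight compound concentrations. Nonspecific binding was set with 100 μM NECA. Filtered on GF/B and counted. n = 3–6, mean ± SEM.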

[6] = molecular target: Adenosine receptor A2a (Homo sapiens, UniProt P29274); experiment: Displacement of [3H]ZM-241385 from human adenosine A2A receptors expressed in HEK293 cells; assay type: cell-based
[7] = molecular target: T3, Adenosine receptor A3 (Homo sapiens, UniProt P0DMS8); experiment: Displacement of [3H]MRE3008-F20 from human A3 receptors expressed in HEK293 cells; assay type: cell-based
T3 sequence (P0DMS8 whole entry): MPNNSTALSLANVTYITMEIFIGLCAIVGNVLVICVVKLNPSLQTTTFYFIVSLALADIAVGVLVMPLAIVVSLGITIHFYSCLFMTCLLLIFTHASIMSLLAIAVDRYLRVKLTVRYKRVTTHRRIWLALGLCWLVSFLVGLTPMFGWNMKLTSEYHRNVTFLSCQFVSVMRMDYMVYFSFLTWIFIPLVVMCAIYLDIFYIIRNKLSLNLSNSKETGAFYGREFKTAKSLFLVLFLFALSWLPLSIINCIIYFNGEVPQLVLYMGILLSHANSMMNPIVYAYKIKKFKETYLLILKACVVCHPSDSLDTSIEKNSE
Outline: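 Duplicate competition tubes: 1 nM [3H]-MRE3008-F20 in 50 mM Tris-HCl, 10 mM MgCl2, pH 7.4, membranes (50 μg protein/assay) and at least six to eight ligand concentrations, incubated 120 min at 4 °C. Nonspecific binding was set with 1 μM unlabeled MRE3008-F20. Bound radioactivity was collected on GF/B filters and counted.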

Sequence of Adenosine receptor A2a (P29274 whole entry): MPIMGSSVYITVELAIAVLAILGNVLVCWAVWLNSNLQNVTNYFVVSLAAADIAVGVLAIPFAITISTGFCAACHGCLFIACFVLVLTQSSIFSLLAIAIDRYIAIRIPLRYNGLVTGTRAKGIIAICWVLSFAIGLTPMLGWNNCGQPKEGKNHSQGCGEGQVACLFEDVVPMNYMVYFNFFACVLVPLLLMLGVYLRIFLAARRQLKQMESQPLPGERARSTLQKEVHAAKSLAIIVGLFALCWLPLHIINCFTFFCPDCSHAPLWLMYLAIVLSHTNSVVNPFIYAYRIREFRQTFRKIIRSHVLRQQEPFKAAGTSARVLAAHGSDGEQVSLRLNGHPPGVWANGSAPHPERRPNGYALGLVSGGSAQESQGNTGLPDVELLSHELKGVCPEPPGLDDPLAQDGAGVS

SMILES	Ratio [1]	Ratio [2]	IC50 [3] [µM]	Ki [4] [µM]	Ki [5] [µM]	Ki [6] [µM]	Ki [7] [µM]
Nc1nc2nn(CCc3ccccc3)cc2c2nc(-c3ccco3)nn12	0.2						
Cn1cc2c(nc(NC(=O)Nc3ccccc3)n3nc(-c4ccco4)nc23)n1	2.67	0.0007					
Cn1cc2c(nc(NC(=O)Cc3ccccc3)n3nc(-c4ccco4)nc23)n1	4.2	0.05					
CC(C)CCn1cc2c(nc(NC(=O)Cc3ccccc3)n3nc(-c4ccco4)nc23)n1	6.4	2.6	0.19	0.2	0.031	0.057	
CC(C)CCn1cc2c(nc(NC(=O)Cc3cccc4ccccc34)n3nc(-c4ccco4)nc23)n1	5.07	7.7	0.17	0.142	0.028	0.042	0.215
O=C(COc1ccccc1)Nc1nc2nn(CCc3ccccc3)cc2c2nc(-c3ccco3)nn12	0.9	13.6	0.13	0.02	0.022	0.04	0.3
O=C(Cc1ccccc1)Nc1nc2nn(CCCc3ccccc3)cc2c2nc(-c3ccco3)nn12	1.9	3	0.25	0.075	0.04	0.06	
O=C(Cc1ccccc1)Nc1nc2nn(CCc3ccccc3)cc2c2nc(-c3ccco3)nn12	3.4	1.3	0.21	0.12	0.035	0.06	0.045
O=C(Cc1cccc2ccccc12)Nc1nc2nn(CCc3ccccc3)cc2c2nc(-c3ccco3)nn12	3	4	0.18	0.09	0.03	0.055	0.12
CC(C)CCn1cc2c(nc(NC(=O)COc3ccccc3)n3nc(-c4ccco4)nc23)n1	2.2	2	0.15	0.055	0.025	0.038	0.05
O=C(Cc1cccc2ccccc12)Nc1nc2nn(CCCc3ccccc3)cc2c2nc(-c3ccco3)nn12	55	15	0.11	1.1	0.02	0.8	0.3
O=C(COc1ccccc1)Nc1nc2nn(CCCc3ccccc3)cc2c2nc(-c3ccco3)nn12	2	1.6	0.14	0.05	0.025	0.045	0.04
